The values that follow come from ChEMBL document CHEMBL3860048 (J Med Chem, 2016).

Activity calls are given as the source filed them. No cut-off for these calls is given here.

In data set [1] the test system is Rattus norvegicus. Kind of data set: Inhibition of testosterone levels in Crl:CD(SD) rat plasma assessed as plasma testosterone level <0.04 ng/ml at 3 pmol/hr, sc administered as continuous dosing through alzet osmotic pump for 1 week by radio-immunoassay. Type of data set: functional, organism-based. In outline: (§1)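 Peptide dissolved in 50% DMSO at 3, 10, 30 or 100 µM, loaded into ALZET osmotic pumps for 3 to 100 pmol/h. Pumps implanted sc in 5 Crl:CD(SD) male rats. Plasma testosterone measured by RIA after 1 or 4 weeks. Values below the 0.04 ng/mL detection limit were treated as 0.04. Count of rats below the limit.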

Data set [2] can be described thus: Cmax in Sprague-Dawley rat plasma at 1 mg/kg, sc by LC/MS analysis. Type of data set: ADME, organism-based. More on the design: dose 1 mg/kg, route subcutaneous. In outline:
(§2)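 Single subcutaneous 1 mg/kg dose to SD rats (n=3 per group). Plasma drawn at 5, 10, 15, 30 min and 1, 2, 4, 8, 24 h. Proteins removed with 0.2% formic acid/methanol (1:4, v/v) plus acetonitrile, centrifuged, supernatant diluted in 0.4% aqueous formic acid, then measured by LC/MS. Noncompartmental analysis per rat, mean ± SD.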

The nature of data set [3]: Volume of distribution in steady state in Sprague-Dawley rat plasma at 1 mg/kg, iv up to 24 hrs by LC/MS analysis. The format is ADME, organism-based. As to conditions: read-out: Vdss. In outline:
(§3)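 Single intravenous 1 mg/kg bolus to SD rats (n=3 per group). Blood sampled at 5, 10, 15, 30 min and 1, 2, 4, 8, 24 h. Plasma deproteinized with 0.2% formic acid/methanol (1:4, v/v) plus acetonitrile, spun 15,000 rpm for 5 min, supernatant treated with 0.4% aqueous formic acid and spun again, then quantified by LC/MS. Noncompartmental parameters per rat, reported as mean ± SD.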

A short description of data set [4]: Inhibition of testosterone levels in sc dosed Crl:CD(SD) rat plasma assessed as compound dosing causing plasma testosterone level <0.04 ng/ml in all tested animals administered as continuous dosing through alzet osmotic pump for 1 to 4 weeks by radio-immunoassay. The format is functional.
Data set [5] deals with Rattus norvegicus. Kind of data set: Inhibition of testosterone levels in CD(SD) rat assessed as plasma testosterone level <0.04 ng/ml at 0.01 nmol/hr, sc administered continuously for 6 days through alzet osmotic pump measured after 6 days by radio-immunoassay. Type of data set: functional, organism-based.
Data set [6] addresses KiSS-1 receptor (Homo sapiens, UniProt Q969F8). Kind of data set: Agonist activity at human KISS1R expressed in CHO/dhfr cells assessed as increase in intracellular Ca2+ levels measured for 180 secs by Fluo 3-AM dye based FLIPR assay. The format is functional, cell-based. The method, boiled down:
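CHO cells expressing human KISS1R; FLIPR recording of ligand-induced [Ca2+]i rise over time. Maximum response taken and expressed as percent of the response to a maximal concentration of metastin(45-54). EC50 = concentration giving half-maximal mobilization, from nonlinear regression of smoothed data. Reported as ratio to the metastin(45-54) EC50.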

The nature of data set [7]: AUC (0 to 24 hrs) in Sprague-Dawley rat plasma at 1 mg/kg, iv up to 24 hrs by LC/MS analysis. Type of data set: ADME, organism-based. Further details: dose 1 mg/kg, time < 24 hr, route intravenous. The method, boiled down:
as §3

Data set [8] deals with Rattus norvegicus. In words: Inhibition of testosterone levels in Crl:CD(SD) rat plasma assessed as plasma testosterone level <0.04 ng/ml at 10 pmol/hr, sc administered as continuous dosing through alzet osmotic pump for 1 week by radio-immunoassay. Type of data set: functional, organism-based. The method, boiled down: as §1
Data set [9] can be described thus: MRT in Sprague-Dawley rat plasma at 1 mg/kg, iv by LC/MS analysis. The format is ADME, organism-based. In outline:
as §3

Data set [10] can be described thus: Conformational changes of the compound in distilled water assessed as decrease in beta-sheet content at 0.1 mg/ml by preliminary circular dichroism analysis. More on the design: scale not given: the % may be the effect or the level left.
Data set [11] concerns Rattus norvegicus. Kind of data set: Inhibition of testosterone levels in Crl:CD(SD) rat plasma assessed as plasma testosterone level <0.04 ng/ml at 30 pmol/hr, sc administered as continuous dosing through alzet osmotic pump for 1 week by radio-immunoassay. Type of data set: functional, organism-based. The method, boiled down: as §1
The subject of data set [12] is Rattus norvegicus. Kind of data set: Inhibition of testosterone levels in Crl:CD(SD) rat plasma assessed as plasma testosterone level <0.04 ng/ml at 30 pmol/hr, sc administered as continuous dosing through alzet osmotic pump for 4 weeks by radio-immunoassay. Type of data set: functional, organism-based. The method, boiled down:
as §1

Data set [13] can be described thus: Bioavailability in Sprague-Dawley rat plasma at 1 mg/kg, sc up to 24 hrs by LC/MS analysis. Type of data set: ADME, organism-based. The method, boiled down:
as §2

The nature of data set [14]: Tmax in Sprague-Dawley rat plasma at 1 mg/kg, sc by LC/MS analysis. The format is ADME, organism-based. In outline:
as §2

Data set [15] can be described thus: AUC (0 to 24 hrs) in Sprague-Dawley rat plasma at 1 mg/kg, sc by LC/MS analysis. The format is ADME, organism-based. Further details: dose 1 mg/kg, time < 24 hr, route subcutaneous. The method, boiled down:
as §2

Data set [16] concerns the target KiSS-1 receptor (Rattus norvegicus, UniProt Q924U1). In words: Agonist activity at rat KISS1R expressed in CHO/dhfr cells assessed as increase in intracellular Ca2+ levels measured for 180 secs by Fluo 3-AM dye based FLIPR assay. The format is functional, cell-based.
Data set [17] can be described thus: Solubility of the compound in water at 20 mg/ml. The format is physicochemical. Conditions: buffer.
The nature of data set [18]: Solubility of the compound in water up to 500 mg/ml. The format is physicochemical. As to conditions: buffer.
Data set [19] can be described thus: Total clearance in Sprague-Dawley rat plasma at 1 mg/kg, iv up to 24 hrs by LC/MS analysis. The format is ADME, organism-based. In outline: as §3
The nature of data set [20]: Plasma concentration in Sprague-Dawley rat at 1 mg/kg, iv after 5 mins by LC/MS analysis. Type of data set: ADME, organism-based. In outline: as §3
A short description of data set [21]: MRT in Sprague-Dawley rat plasma at 1 mg/kg, sc by LC/MS analysis. Type of data set: ADME, organism-based. In outline: as §2

Chain of KiSS-1 receptor (Homo sapiens, UniProt Q969F8) (Q969F8 whole entry): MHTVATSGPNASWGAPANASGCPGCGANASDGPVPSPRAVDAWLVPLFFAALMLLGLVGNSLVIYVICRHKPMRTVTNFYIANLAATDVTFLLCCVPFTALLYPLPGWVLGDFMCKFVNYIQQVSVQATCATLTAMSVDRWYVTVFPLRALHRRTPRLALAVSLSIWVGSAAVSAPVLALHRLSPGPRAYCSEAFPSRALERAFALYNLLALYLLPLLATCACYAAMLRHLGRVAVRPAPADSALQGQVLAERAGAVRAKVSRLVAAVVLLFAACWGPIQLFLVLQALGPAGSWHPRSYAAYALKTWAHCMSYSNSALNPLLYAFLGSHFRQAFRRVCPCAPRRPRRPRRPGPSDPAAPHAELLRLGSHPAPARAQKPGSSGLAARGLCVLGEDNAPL
Chain of KiSS-1 receptor (Rattus norvegicus, UniProt Q924U1) (Q924U1 whole entry): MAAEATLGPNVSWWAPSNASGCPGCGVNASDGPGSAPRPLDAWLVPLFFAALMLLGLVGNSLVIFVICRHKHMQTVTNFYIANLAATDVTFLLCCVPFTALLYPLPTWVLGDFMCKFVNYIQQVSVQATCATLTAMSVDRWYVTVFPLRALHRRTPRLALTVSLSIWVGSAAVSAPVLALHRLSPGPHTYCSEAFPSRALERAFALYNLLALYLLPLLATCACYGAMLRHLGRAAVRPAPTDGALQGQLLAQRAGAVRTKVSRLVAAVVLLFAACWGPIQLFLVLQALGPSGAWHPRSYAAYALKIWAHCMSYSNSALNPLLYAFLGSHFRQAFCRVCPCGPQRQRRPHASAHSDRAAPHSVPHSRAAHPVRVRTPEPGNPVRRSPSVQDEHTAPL

Turning to `CNC(=N)NCCC[C@H](NC(=O)[C@H](CC(C)C)NC(=O)NNC(=O)[C@H](Cc1ccccc1)NC(=O)[C@@H](NC(=O)[C@H](CC(N)=O)NC(=O)[C@@H]1C[C@@H](O)CN1C(=O)[C@@H](Cc1ccc(O)cc1)NC(C)=O)[C@@H](C)O)C(=O)N[C@@H](Cc1c[nH]c2ccccc12)C(N)=O` [TAK-448], the inhibition entry in data set [1], in data set [5], in [8], in [11] and in data set [12] was “Active” each time. For the same compound, the peak level in [2] (Cmax) was 342 ng/mL. Moreover, in data set [3], the Vd is 0.403 L/kg. The MED in data set [4] came to 30 pmol/h. For the same compound, the EC50 in data set [6] is 5.2 nM; in data set [16], 36 nM. Also, the AUC(0-t) at 24 h in [7] was 1550 ng·h/mL; in [15] it was 679 ng·h/mL. In addition, the MRT in [9] came out at 37.2 min; in data set [21], 72.6 min. In [10], the Activity was found to be 21.9%. This compound returned a bioavailability in data set [13] of 43.9%. Moreover, the Tmax in data set [14] turned out to be 19.8 min. In addition, the solubility entry in data set [17] and in [18] was “Soluble” throughout. This compound had a clearance in [19] of 10.8 mL/min/kg. The concentration at 5 min in data set [20] worked out at 2850 ng/mL.
